The record followed here is ChEMBL document CHEMBL4411272, “Design, synthesis and biological evaluation of AZD9291 derivatives as selective and potent EGFRL858R/T790M inhibitors” (Eur J Med Chem, 2019).

pIC50: −log10 of the molar value. Activity calls are given as the source filed them. The rule behind the calls is not given here.

For orientation: pIC50 means the negative decadic logarithm of the IC50, by convention in mol/L.

The target of assay [1] is Epidermal growth factor receptor (Homo sapiens, UniProt P00533). As to the kind of experiment: Inhibition of wild-type EGFR (unknown origin) using substrate-biotin by ELISA-based mobility shift assay. A general note: In an ELISA, binding on a coated surface is turned into a signal by an enzyme label.
For assay [2], the target named is Epidermal growth factor receptor (Homo sapiens, UniProt P00533, L858R/T790M). In words: Inhibition of EGFR T790M/L858R double mutant (unknown origin) using substrate-biotin by ELISA-based mobility shift assay.
The species named for another assay is Homo sapiens. In words: Selectivity ratio of IC50 for wild-type EGFR (unknown origin) to IC50 for EGFR T790M/L858R double mutant (unknown origin).
In assay [3] the test system is NCI-H1975. As to the kind of experiment: Antiproliferative activity against human NCI-H1975 cells after 72 hrs by MTT assay. To be noted: NCI-H1975, 72 h. The assay is classed as functional, cell-based. In a few lines: (§1)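 MTT assay; cells grown as monolayers in DMEM or RPMI1640 with 10% FBS at 37 °C, 5% CO2 for 24 h, then compound added for 72 h. MTT at 5 μg/mL for 4 h at 37 °C, formazan dissolved in DMSO, absorbance read at 492 nm with 630 nm reference. Each compound tested three times per line; IC50 from averaged determinations.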
In general terms: Tetrazolium dyes change colour on reduction, which living cells bring about.

The subject of assay [4] is A549. In words: Antiproliferative activity against human A549 cells after 72 hrs by MTT assay. The assay is classed as functional, cell-based. Particulars: A549, 72 h. In a few lines: as §1
The test system of a further assay is HepG2. As to the kind of experiment: Antiproliferative activity against human HepG2 cells after 72 hrs by MTT assay. The assay is classed as functional, cell-based. To be noted: HepG2, 72 h. In a few lines:
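MTT assay; cells grown as monolayers in DMEM or RPMI1640 with 10% FBS at 37 °C, 5% CO2 for 24 h, then compound added for 72 h. Each compound tested three times per line; IC50 from averaged determinations.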

Assay [5] concerns NCI-H1975. As to the kind of experiment: Induction of apoptosis in human NCI-H1975 at 0.25 uM by acridine orange staining-based fluorescence assay. The assay is classed as functional, cell-based. In a few lines: (§2)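 H1975 cells stained with acridine orange after treatment, alongside an untreated control group. Cell and chromatin morphology assessed by fluorescence imaging.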
In assay [6] the test system is NCI-H1975. In words: Induction of apoptosis in human NCI-H1975 assessed as induction of chromatin shrinkage at 0.25 uM by acridine orange staining-based fluorescence assay. The assay is classed as functional, cell-based. In a few lines: as §2
The test system of assay [7] is NCI-H1975. In words: Induction of apoptosis in human NCI-H1975 assessed as formation of cells with sharp edge at 0.25 uM by acridine orange staining-based fluorescence assay. Format: functional, cell-based. In a few lines:
as §2

In assay [8] the test system is NCI-H1975. In words: Induction of apoptosis in human NCI-H1975 assessed as induction of cell structure destruction at 0.25 uM by H33342 staining-based inverted fluorescence microscopic analysis. The assay is classed as functional. In a few lines:
(§3)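 H1975 cells stained with Hoechst 33342 after treatment, alongside an untreated control. Nuclear blue fluorescence, dye uptake, chromatin condensation and cell structure viewed under an inverted fluorescence microscope.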

In assay [9] the test system is NCI-H1975. As to the kind of experiment: Induction of apoptosis in human NCI-H1975 assessed as induction of chromatin shrinkage at 0.25 uM by H33342 staining-based inverted fluorescence microscopic analysis. Format: functional, cell-based. In a few lines: as §3
Assay [10] relates to NCI-H1975. In words: Induction of apoptosis in human NCI-H1975 assessed as induction of membrane damage at 0.25 uM by H33342 staining-based inverted fluorescence microscopic analysis. Format: functional, cell-based. In a few lines:
as §3

The subject of assay [11] is A549. As to the kind of experiment: Cell cycle arrest in human A549 cells assessed as accumulation of cells at G0/G1 phase at 0.36 uM after 24 hrs by propidium iodide staining-based flow cytometric analysis (reference value: 65.22%). Format: functional. In a few lines:
(§4)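 A549 cells seeded at 1×10^5 per well, grown 24 h, then treated 24 h with vehicle (0.1% DMSO) or compound at several concentrations. Cells fixed in ice-cold 70% ethanol at 4 °C for 12 h, washed in PBS, treated with 1 mg/mL RNase for 30 min at 37 °C, stained with propidium iodide 30 min in the dark. DNA content measured by flow cytometry.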
In general terms: In flow cytometry, cells or beads pass a laser one at a time.

Assay [12] deals with A549. As to the kind of experiment: Cell cycle arrest in human A549 cells assessed as accumulation of cells at S phase at 0.36 uM after 24 hrs by propidium iodide staining-based flow cytometric analysis (reference value: 32.13%). The assay is classed as functional. The method in brief: as §4
Assay [13] concerns A549. In words: Cell cycle arrest in human A549 cells assessed as accumulation of cells at G2/M phase at 0.36 uM after 24 hrs by propidium iodide staining-based flow cytometric analysis (reference value: 2.65%). The assay is classed as functional. In a few lines: as §4
Assay [14] concerns A549. In words: Cell cycle arrest in human A549 cells assessed as accumulation of cells at G0/G1 phase at 0.72 uM after 24 hrs by propidium iodide staining-based flow cytometric analysis (reference value: 65.22%). The assay is classed as functional. In a few lines:
as §4

The test system of assay [15] is A549. In words: Cell cycle arrest in human A549 cells assessed as accumulation of cells at S phase at 0.72 uM after 24 hrs by propidium iodide staining-based flow cytometric analysis (reference value: 32.13%). Format: functional. In a few lines: as §4
The test system of assay [16] is A549. In words: Cell cycle arrest in human A549 cells assessed as accumulation of cells at G2/M phase at 0.72 uM after 24 hrs by propidium iodide staining-based flow cytometric analysis (reference value: 2.65%). The assay is classed as functional. In a few lines:
as §4

Assay [17] concerns A549. As to the kind of experiment: Cell cycle arrest in human A549 cells assessed as accumulation of cells at G0/G1 phase at 1.80 uM after 24 hrs by propidium iodide staining-based flow cytometric analysis (reference value: 65.22%). Format: functional. In a few lines:
as §4

In assay [18] the test system is A549. As to the kind of experiment: Cell cycle arrest in human A549 cells assessed as accumulation of cells at S phase at 1.80 uM after 24 hrs by propidium iodide staining-based flow cytometric analysis (reference value: 32.13%). Format: functional. The method in brief:
as §4

Assay [19] concerns A549. As to the kind of experiment: Cell cycle arrest in human A549 cells assessed as accumulation of cells at G2/M phase at 1.80 uM after 24 hrs by propidium iodide staining-based flow cytometric analysis (reference value: 2.65%). The assay is classed as functional. The method in brief: as §4
Assay [20] has as its system A549. As to the kind of experiment: Cell cycle arrest in human A549 cells assessed as accumulation at G2/M phase after 24 hrs by propidium iodide staining-based flow cytometric analysis. Format: functional. In a few lines:
as §4

Epidermal growth factor receptor (Homo sapiens, UniProt P00533, L858R/T790M), sequence (P00533 25-1210 T790M/L858R limits assumed): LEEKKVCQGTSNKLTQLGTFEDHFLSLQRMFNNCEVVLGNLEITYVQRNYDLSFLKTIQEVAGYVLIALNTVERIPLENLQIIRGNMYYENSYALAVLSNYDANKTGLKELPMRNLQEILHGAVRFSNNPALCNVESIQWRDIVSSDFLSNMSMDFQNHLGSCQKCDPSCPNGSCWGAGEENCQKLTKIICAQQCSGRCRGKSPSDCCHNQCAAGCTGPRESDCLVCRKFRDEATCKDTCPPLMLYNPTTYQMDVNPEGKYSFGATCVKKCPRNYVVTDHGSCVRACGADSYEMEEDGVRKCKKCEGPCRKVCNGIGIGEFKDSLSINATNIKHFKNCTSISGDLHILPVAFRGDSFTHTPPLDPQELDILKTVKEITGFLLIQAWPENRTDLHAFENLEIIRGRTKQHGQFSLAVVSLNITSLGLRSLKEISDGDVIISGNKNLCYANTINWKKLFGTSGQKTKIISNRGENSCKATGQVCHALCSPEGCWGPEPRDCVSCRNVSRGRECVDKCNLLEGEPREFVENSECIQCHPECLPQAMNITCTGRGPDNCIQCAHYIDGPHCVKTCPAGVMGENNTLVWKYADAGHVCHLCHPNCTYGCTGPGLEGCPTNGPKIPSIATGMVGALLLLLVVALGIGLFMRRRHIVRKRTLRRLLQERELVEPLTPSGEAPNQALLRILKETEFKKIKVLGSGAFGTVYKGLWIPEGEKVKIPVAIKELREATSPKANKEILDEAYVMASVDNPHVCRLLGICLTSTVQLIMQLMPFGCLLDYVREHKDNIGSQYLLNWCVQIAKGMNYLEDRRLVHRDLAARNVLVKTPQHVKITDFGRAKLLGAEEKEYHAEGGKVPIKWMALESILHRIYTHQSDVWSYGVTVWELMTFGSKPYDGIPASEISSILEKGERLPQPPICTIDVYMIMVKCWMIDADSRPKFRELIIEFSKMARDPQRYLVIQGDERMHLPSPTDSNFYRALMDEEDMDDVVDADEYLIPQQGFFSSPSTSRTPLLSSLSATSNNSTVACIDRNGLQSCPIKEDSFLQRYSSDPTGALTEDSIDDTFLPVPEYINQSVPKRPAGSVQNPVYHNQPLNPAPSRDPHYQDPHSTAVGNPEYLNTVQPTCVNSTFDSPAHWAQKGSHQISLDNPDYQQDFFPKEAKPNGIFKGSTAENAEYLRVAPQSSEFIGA
Epidermal growth factor receptor (Homo sapiens, UniProt P00533), sequence (P00533 whole entry): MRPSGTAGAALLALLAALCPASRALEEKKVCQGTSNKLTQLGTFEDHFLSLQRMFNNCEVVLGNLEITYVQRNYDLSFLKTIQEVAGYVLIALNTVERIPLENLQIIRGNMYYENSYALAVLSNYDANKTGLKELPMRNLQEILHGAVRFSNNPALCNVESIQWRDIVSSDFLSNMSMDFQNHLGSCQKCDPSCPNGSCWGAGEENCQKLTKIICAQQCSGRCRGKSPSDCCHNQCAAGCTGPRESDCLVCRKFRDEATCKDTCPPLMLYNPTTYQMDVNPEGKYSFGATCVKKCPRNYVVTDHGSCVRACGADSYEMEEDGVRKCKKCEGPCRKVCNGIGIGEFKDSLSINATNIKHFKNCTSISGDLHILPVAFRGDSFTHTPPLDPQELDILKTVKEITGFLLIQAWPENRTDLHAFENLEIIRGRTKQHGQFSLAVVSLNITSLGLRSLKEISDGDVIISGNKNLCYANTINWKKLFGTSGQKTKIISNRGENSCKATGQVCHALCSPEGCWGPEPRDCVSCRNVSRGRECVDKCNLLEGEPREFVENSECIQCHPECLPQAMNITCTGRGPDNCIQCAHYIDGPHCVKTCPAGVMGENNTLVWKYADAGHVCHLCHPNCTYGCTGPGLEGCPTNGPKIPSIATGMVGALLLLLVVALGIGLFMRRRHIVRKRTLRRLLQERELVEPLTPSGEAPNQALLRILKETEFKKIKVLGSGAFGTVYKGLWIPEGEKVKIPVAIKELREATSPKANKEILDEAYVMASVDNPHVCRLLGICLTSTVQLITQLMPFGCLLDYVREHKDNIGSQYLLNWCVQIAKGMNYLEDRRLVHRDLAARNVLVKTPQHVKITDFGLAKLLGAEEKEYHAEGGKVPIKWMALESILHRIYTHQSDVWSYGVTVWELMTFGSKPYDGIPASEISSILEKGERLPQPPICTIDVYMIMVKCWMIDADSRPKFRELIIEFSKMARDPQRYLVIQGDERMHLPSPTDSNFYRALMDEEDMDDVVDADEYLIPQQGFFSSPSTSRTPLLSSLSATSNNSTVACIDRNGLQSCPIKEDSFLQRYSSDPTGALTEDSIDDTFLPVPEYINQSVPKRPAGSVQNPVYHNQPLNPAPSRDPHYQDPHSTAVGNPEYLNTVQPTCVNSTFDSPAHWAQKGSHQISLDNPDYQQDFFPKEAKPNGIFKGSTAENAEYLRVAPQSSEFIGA

Turning to `CCC/C=C\C(=O)Nc1cc(Nc2nc(C)cc(-c3cn(C)c4ccccc34)n2)c(OC)cc1N(C)CCN(C)C`, the pIC50 in [1] is 5.82; in [2], 8.10; with NCI-H1975 [3], 6.60; with A549 [4], 6.48; in the assay on HepG2 it was 6.44. Besides, in the assay listed under Homo sapiens, the Ratio IC50 was found to be 191. The result with NCI-H1975 [5], with NCI-H1975 [6], with NCI-H1975 [7], with NCI-H1975 [8], with NCI-H1975 [9] and in the assay on NCI-H1975 [10] was Active. The Activity in the assay on A549 [11] was found to be 56.78%; in the assay on A549 [12] it was 37.15%; in the assay on A549 [13], 6.07%; with A549 [14] it was 44.91%; with A549 [15] it was 39.81%; in the assay with A549 [16] it was 15.28%. The Activity in the assay with A549 [17] was 39.55%; in the assay on A549 [18], 38.24%; with A549 [19], 22.24%; with A549 [20], “Dose-dependent effect”.
As to `CCC/C=C\C(=O)Nc1cc(Nc2nccc(-c3cn(C)c4ccc(F)cc34)n2)c(OC)cc1N(C)CCN(C)C`, the pIC50 is 7.92 in [1]; 8.12 in assay [2]; 5.56 in the assay with NCI-H1975 [3]; 5.99 with A549 [4]; 5.47 in the assay with HepG2. In addition, the Ratio IC50 in the assay listed under Homo sapiens turned out to be 1.6.
